Assay results: ChEMBL document CHEMBL3351639, “Fluorinated analogues of marsanidine, a highly α2-AR/imidazoline I1 binding site-selective hypotensive agent. Synthesis and biological activities” (Eur J Med Chem, 2014)

Experiments:
Format in all cases: cell-based
[1] = target: T1, Alpha-2B adrenergic receptor (Homo sapiens, UniProt P18089); test: Displacement of [3H]RS-79948-197 from human alpha2B adrenoceptor expressed in CHO-K1 cells after 45 mins by liquid scintillation counting
T1 sequence (P18089 whole entry): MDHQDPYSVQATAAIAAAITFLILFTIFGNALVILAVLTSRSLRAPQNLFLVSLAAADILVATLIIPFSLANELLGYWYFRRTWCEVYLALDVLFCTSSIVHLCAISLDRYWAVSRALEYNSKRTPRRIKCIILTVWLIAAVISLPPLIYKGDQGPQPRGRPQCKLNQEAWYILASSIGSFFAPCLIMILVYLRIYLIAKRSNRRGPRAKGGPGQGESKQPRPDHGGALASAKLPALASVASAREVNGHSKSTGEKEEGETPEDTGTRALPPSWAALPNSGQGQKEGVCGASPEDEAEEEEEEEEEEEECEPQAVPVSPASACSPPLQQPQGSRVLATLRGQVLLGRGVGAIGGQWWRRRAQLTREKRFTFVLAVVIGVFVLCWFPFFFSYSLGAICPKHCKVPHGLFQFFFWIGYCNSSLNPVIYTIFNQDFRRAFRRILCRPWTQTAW
Summary of the method: (§1)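 Membranes from CHO-K1 cells stably expressing each human α2-AR subtype (6–10 µg protein). Used 0.2 nM [3H]RS-79948-197 and 8 serial dilutions of competitor in 50 mM potassium phosphate, pH 7.4. Non-specific binding defined with 100 µM oxymetazoline. Filtration, then scintillation counting. Run in duplicate, at least 3 repeats. One-site nonlinear fit; IC50 converted to Ki by Cheng-Prusoff.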

[2] = target: T2, Alpha-2A adrenergic receptor (Homo sapiens, UniProt P08913); test: Displacement of [3H]RS-79948-197 from human alpha2A adrenoceptor expressed in CHO-K1 cells after 45 mins by liquid scintillation counting; summary of the method: as §1
T2 sequence (P08913 whole entry): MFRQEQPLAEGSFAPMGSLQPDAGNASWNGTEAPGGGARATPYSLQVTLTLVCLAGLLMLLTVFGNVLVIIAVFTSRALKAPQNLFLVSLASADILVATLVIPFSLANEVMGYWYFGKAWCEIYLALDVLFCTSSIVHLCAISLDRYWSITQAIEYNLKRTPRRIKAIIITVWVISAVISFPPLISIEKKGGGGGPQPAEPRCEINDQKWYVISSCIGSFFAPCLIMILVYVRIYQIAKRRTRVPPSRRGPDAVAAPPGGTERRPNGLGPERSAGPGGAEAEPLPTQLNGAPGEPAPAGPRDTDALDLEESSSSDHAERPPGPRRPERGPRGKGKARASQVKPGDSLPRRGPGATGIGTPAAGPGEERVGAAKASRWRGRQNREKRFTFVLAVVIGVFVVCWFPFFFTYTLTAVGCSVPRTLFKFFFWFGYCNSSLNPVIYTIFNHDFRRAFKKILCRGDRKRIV

[3] = target: T3, Alpha-2C adrenergic receptor (Homo sapiens, UniProt P18825); test: Displacement of [3H]RS-79948-197 from human alpha2C adrenoceptor expressed in CHO-K1 cells after 45 mins by liquid scintillation counting; summary of the method: as §1
T3 sequence (P18825 whole entry): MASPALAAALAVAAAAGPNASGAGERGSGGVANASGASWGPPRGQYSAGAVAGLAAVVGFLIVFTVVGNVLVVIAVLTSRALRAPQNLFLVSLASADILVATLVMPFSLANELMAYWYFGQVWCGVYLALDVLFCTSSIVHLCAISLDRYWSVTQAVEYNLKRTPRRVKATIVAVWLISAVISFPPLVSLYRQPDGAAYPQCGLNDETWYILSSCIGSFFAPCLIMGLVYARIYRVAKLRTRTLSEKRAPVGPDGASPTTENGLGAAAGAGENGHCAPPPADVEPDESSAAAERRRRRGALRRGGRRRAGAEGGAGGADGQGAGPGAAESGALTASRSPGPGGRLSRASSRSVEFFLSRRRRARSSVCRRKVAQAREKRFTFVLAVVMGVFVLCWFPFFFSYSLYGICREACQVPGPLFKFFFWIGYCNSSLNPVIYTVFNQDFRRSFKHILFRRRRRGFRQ

| SMILES | Ki [1] [nM] | Ki [2] [nM] | Ki [3] [nM] |
| --- | --- | --- | --- |
| Fc1ccc2cnn(N=C3NCCN3)c2c1 | 72 | 33 | 600 |
| Fc1cccc2cnn(N=C3NCCN3)c12 | 158 | 65 | 1200 |
